This note sets out measurements from ChEMBL document CHEMBL1153277 (Bioorg Med Chem Lett, 2009).

In series [1] the target is Neuronal acetylcholine receptor; alpha4/beta2 (Homo sapiens, UniProt P17787+P43681). The experiment in a line: Antagonist activity at human alpha4beta2 nAChR expressed in HEK293 cells by calcium influx assay. The series is classed as functional, cell-based.
The species entered for series [2] is Homo sapiens. The experiment in a line: Selectivity for human alpha4beta2 nAChR over human alpha7 nAChR.
The target in series [3] is Neuronal acetylcholine receptor subunit alpha-7 (Homo sapiens, UniProt P36544). The experiment in a line: Agonist activity at human recombinant alpha7 nAChR expressed in rat GH3 cells by calcium influx assay. In kind it is functional, cell-based. The method in brief: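 GH3 cells recombinantly expressing human α7 nAChR; agonist activity. Each compound run in duplicate. EC50 taken from individual 8-point concentration-response curves and expressed as pEC50, with Emax given in %.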

Series [4] deals with Neuronal acetylcholine receptor; alpha3/beta4 (Homo sapiens, UniProt P30926+P32297). The experiment in a line: Antagonist activity at human alpha3beta4 nAChR expressed in HEK293 cells by calcium influx assay. In kind it is functional, cell-based.
A short description of series [5]: Metabolic stability in mouse liver microsomes assessed as hepatic extraction ratio. The series is classed as ADME, Microsome. Particulars: read-out: Activity. The gist of the method: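 Compound incubated with mouse or human liver microsomes. In vitro hepatic extraction ratio reported as % compound depleted at the end of the experiment; half-life also given.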

Series [6] relates to Mus musculus. As to the kind of experiment: Plasma concentration in DBA/2 mouse at 30 umol/kg, po after 4 hrs. The series is classed as ADME, organism-based. Particulars: in vivo. The gist of the method: (§1)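 Mice (n = 6) dosed 30 µmol/kg po. Brain and plasma levels measured at 1 h and 4 h after dosing, reported as pmol/g.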
For series [7], the system named is Mus musculus. The experiment in a line: Plasma concentration in DBA/2 mouse at 30 umol/kg, po after 1 hr. Particulars: in vivo. In kind it is ADME, organism-based. The method in brief:
as §1

The target in series [8] is T1, 5-hydroxytryptamine receptor 3A (Homo sapiens, UniProt P46098).
T1 sequence (P46098 whole entry): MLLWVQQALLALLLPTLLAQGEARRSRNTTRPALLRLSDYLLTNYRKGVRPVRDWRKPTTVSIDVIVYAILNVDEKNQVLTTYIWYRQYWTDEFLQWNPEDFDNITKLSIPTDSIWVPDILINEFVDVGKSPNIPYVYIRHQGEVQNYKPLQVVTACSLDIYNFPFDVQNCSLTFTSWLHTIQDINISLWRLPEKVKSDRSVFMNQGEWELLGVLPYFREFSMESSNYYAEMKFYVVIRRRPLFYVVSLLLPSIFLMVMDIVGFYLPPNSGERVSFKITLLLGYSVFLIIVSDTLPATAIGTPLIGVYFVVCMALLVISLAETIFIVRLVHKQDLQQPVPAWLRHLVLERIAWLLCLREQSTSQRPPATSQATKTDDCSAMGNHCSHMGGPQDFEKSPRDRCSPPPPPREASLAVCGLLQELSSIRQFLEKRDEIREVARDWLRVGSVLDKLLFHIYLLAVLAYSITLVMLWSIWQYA
The experiment in a line: Antagonist activity at human 5HT3 receptor by calcium influx assay. The series is classed as functional.

The species named for series [9] is Homo sapiens. As to the kind of experiment: Selectivity for human alpha3beta4 nAChR over human alpha7 nAChR.
In series [10] the test system is Heart. As to the kind of experiment: Toxicity in langendorff isolated rabbit heart assessed as effect on QT interval prolongation up to 10 uM by whole heart assay. The series is classed as tissue-based, Oryctolagus cuniculus. The gist of the method: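 Langendorff isolated rabbit heart, ex vivo whole-heart preparation. QT interval monitored at concentrations up to 10 µM.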

The nature of series [11]: Protein binding in rat plasma assessed as fraction unbound. In kind it is ADME, cell-free. The method in brief: (§2)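 Binding to human and rat plasma protein, reported as the free (unbound) fraction in %.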
Series [12] has as its system Brain. As to the kind of experiment: Drug level in DBA/2 mouse brain at 30 umol/kg, po after 1 hr. In kind it is ADME, organism-based. To be noted: in vivo. The gist of the method: as §1
The target in series [13] is Acetylcholine receptor; alpha1/beta1/delta/gamma (Homo sapiens, UniProt P02708+P07510+P11230+Q07001). As to the kind of experiment: Antagonist activity at human alpha-1-beta-1-gamma-delta nAChR expressed in human TE671 cells by calcium influx assay. The series is classed as functional, cell-based, TE-671.
Series [14] can be described thus: Octanol-water partition coefficient, log P of the compound. In kind it is physicochemical.
Series [15] concerns Brain. As to the kind of experiment: Drug level in DBA/2 mouse brain at 30 umol/kg, po after 4 hrs. The series is classed as ADME, organism-based. To be noted: in vivo. The gist of the method:
as §1

Series [16] can be described thus: Inhibition of sodium channel at 30 uM by patch-clamp technique.
The species named for series [17] is Homo sapiens. As to the kind of experiment: Selectivity for human 5HT3 receptor over human alpha7 nAChR.
Series [18] is described as follows: Protein binding in human plasma assessed as fraction unbound. In kind it is ADME, cell-free. The gist of the method: as §2
In series [19] the target is Voltage-gated inwardly rectifying potassium channel KCNH2 (Homo sapiens, UniProt Q12809). The experiment in a line: Inhibition of human ERG by patch-clamp technique. Background: The patch-clamp technique gives a direct electrical read-out from membranes.
The species named for series [20] is Homo sapiens. The experiment in a line: Selectivity for human alpha-1-beta-1-gamma-delta nAChR over human alpha7 nAChR.
The target in series [21] is T2, Muscarinic acetylcholine receptor M5 (Homo sapiens, UniProt P08912).
T2 sequence (P08912 whole entry): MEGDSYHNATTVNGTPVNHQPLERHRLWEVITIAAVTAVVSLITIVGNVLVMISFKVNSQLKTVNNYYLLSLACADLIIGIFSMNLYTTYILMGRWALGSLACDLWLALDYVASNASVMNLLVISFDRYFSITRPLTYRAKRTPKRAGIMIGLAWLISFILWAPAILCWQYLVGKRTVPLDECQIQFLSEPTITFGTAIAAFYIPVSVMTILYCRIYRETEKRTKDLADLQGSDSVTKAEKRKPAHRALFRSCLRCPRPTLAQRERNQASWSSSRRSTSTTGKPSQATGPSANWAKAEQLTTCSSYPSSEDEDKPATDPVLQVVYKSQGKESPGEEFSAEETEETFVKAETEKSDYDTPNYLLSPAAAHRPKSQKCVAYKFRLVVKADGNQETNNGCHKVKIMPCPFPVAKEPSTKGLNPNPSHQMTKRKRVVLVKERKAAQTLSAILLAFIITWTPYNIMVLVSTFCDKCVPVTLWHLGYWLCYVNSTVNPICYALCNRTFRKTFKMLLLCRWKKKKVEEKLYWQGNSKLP
The experiment in a line: Inhibition of human recombinant muscarinic M5 receptor.

In series [22] the target is T3, Muscarinic acetylcholine receptor M2 (Homo sapiens, UniProt P08172).
T3 sequence (P08172 whole entry): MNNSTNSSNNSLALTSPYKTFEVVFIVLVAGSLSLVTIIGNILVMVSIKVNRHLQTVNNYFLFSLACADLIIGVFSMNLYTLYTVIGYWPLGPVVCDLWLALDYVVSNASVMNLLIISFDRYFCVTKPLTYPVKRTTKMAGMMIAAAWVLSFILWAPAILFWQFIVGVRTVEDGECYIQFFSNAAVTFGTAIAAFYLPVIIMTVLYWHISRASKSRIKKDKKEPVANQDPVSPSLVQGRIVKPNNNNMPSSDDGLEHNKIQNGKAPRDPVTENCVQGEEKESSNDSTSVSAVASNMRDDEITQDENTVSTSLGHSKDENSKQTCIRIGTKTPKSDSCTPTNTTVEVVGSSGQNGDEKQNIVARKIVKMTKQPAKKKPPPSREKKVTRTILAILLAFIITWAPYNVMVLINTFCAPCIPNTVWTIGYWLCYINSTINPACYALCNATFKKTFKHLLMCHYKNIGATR
The experiment in a line: Inhibition of human recombinant muscarinic M2 receptor.

Series [23] addresses T4, Muscarinic acetylcholine receptor M1 (Homo sapiens, UniProt P11229).
T4 sequence (P11229 whole entry): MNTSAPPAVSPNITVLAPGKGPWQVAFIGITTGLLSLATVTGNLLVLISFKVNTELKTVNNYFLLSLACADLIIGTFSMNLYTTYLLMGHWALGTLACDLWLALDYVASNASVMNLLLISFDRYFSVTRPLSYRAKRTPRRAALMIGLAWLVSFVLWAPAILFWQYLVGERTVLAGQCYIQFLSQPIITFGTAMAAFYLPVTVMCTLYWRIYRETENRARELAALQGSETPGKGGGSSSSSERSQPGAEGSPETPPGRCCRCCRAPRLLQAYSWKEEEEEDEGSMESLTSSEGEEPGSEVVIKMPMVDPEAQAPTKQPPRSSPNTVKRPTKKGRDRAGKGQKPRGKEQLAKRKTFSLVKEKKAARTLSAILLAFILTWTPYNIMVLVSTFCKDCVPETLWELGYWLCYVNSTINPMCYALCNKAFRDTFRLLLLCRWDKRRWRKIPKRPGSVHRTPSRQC
The experiment in a line: Inhibition of human recombinant muscarinic M1 receptor.

The target in series [24] is T5, Muscarinic acetylcholine receptor M4 (Homo sapiens, UniProt P08173).
T5 sequence (P08173 whole entry): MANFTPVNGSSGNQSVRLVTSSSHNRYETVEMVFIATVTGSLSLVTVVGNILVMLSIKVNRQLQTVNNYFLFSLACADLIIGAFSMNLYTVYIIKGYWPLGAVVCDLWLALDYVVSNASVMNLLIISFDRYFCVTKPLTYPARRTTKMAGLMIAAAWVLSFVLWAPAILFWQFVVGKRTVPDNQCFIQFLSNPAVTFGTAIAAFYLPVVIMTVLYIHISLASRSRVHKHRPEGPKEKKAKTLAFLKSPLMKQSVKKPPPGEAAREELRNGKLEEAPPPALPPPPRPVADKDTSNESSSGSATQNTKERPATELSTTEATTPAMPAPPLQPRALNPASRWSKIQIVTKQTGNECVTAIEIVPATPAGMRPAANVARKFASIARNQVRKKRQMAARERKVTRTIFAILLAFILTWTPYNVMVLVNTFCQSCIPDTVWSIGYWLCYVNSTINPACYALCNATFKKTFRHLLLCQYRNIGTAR
The experiment in a line: Inhibition of human recombinant muscarinic M4 receptor.

The target of series [25] is Muscarinic acetylcholine receptor M3 (Homo sapiens, UniProt P20309). As to the kind of experiment: Inhibition of human recombinant muscarinic M3 receptor.

Sequence of Neuronal acetylcholine receptor subunit alpha-7 (P36544 whole entry): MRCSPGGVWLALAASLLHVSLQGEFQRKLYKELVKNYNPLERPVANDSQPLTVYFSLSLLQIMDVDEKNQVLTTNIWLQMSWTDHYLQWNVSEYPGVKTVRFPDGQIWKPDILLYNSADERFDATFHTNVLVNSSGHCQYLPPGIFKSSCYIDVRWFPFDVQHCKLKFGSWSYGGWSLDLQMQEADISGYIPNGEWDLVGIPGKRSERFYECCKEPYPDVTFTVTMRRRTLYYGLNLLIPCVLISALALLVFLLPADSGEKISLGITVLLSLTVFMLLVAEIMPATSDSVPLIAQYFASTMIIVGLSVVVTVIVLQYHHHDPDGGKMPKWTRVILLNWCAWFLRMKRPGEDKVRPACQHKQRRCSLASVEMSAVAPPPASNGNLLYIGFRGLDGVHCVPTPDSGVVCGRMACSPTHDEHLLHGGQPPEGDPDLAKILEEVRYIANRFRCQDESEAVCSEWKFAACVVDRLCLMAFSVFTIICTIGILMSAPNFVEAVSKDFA
Sequence of Neuronal acetylcholine receptor; alpha4/beta2 (P17787 whole entry): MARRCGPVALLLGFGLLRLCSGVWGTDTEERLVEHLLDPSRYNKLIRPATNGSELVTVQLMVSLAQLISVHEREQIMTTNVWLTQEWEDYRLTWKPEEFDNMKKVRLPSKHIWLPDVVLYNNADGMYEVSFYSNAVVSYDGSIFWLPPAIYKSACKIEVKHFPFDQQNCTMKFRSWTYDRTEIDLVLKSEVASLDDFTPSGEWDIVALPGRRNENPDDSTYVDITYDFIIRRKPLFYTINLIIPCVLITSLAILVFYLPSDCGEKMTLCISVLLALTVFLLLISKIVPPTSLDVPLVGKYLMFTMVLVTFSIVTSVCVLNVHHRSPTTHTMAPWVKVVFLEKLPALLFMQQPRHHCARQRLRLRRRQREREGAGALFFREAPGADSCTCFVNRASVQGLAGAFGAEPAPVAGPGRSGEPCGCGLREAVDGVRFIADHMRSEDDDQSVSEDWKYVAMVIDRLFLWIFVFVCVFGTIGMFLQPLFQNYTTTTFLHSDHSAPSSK
Sequence of Neuronal acetylcholine receptor; alpha4/beta2 (P43681 whole entry): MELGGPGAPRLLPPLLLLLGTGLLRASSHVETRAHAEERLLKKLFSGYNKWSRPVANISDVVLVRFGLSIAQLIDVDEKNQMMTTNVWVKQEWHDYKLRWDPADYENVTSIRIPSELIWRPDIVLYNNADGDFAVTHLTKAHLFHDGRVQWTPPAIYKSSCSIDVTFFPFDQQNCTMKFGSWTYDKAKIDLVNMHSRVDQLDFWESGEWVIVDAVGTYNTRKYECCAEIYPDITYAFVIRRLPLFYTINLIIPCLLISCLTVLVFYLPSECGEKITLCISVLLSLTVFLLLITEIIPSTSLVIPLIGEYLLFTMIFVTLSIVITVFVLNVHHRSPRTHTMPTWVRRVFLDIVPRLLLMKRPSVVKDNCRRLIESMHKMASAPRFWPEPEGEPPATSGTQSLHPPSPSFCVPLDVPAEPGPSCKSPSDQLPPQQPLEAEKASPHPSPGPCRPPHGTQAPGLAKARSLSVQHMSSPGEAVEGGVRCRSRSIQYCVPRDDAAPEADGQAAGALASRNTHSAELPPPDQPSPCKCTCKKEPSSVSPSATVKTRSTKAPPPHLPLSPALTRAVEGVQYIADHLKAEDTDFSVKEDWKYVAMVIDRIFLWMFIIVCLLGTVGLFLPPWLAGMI
Sequence of Acetylcholine receptor; alpha1/beta1/delta/gamma (P02708 whole entry): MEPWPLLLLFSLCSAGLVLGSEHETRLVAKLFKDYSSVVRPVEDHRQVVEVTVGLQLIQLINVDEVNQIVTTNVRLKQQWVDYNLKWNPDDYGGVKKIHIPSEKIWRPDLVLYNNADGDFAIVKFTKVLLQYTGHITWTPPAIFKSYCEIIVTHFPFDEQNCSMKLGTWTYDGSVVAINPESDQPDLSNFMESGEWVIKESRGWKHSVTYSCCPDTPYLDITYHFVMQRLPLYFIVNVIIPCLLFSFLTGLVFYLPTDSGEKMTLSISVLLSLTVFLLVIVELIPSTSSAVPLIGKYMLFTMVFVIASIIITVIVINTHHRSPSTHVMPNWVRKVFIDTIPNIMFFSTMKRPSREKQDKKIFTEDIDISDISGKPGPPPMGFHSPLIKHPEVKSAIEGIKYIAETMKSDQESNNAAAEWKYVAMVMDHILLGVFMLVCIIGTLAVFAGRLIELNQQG
Sequence of Acetylcholine receptor; alpha1/beta1/delta/gamma (P07510 whole entry): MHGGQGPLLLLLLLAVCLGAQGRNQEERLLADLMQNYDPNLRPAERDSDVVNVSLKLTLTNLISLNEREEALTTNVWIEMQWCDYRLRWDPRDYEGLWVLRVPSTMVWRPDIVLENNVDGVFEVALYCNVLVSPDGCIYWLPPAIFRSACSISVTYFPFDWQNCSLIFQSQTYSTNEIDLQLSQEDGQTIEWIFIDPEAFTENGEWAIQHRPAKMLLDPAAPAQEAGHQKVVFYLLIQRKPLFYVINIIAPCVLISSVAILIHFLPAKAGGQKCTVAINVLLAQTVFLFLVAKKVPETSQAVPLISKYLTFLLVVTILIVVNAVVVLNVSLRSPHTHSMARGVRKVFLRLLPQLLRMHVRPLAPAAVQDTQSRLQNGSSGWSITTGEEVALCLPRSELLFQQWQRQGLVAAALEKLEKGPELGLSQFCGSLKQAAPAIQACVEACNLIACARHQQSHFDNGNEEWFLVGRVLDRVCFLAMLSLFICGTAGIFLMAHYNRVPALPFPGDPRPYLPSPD
Sequence of Acetylcholine receptor; alpha1/beta1/delta/gamma (P11230 whole entry): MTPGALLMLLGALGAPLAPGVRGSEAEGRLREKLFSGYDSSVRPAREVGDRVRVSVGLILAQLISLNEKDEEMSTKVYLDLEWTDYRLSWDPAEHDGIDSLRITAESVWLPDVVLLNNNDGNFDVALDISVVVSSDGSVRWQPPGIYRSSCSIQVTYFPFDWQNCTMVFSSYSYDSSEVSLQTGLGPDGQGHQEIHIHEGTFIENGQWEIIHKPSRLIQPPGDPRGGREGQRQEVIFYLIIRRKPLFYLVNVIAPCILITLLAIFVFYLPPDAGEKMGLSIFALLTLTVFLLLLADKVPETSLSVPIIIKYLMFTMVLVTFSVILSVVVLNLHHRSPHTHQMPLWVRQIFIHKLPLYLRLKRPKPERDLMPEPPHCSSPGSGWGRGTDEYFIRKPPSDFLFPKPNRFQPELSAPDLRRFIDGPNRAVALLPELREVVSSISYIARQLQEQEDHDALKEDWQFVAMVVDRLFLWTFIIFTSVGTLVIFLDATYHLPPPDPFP
Sequence of Acetylcholine receptor; alpha1/beta1/delta/gamma (Q07001 whole entry): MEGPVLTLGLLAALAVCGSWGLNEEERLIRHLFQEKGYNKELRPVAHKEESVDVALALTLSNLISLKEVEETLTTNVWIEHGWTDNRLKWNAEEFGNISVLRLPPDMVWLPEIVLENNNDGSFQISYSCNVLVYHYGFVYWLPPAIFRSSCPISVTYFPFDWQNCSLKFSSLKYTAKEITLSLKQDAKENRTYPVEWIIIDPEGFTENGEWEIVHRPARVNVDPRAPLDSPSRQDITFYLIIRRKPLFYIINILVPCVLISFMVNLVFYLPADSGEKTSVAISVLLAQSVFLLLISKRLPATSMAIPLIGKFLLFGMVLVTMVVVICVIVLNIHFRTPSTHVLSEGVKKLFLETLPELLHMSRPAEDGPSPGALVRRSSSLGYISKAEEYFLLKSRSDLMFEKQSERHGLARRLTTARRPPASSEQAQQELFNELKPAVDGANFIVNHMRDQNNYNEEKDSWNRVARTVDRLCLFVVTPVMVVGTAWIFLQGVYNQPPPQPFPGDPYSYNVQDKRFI
Sequence of Neuronal acetylcholine receptor; alpha3/beta4 (P30926 whole entry): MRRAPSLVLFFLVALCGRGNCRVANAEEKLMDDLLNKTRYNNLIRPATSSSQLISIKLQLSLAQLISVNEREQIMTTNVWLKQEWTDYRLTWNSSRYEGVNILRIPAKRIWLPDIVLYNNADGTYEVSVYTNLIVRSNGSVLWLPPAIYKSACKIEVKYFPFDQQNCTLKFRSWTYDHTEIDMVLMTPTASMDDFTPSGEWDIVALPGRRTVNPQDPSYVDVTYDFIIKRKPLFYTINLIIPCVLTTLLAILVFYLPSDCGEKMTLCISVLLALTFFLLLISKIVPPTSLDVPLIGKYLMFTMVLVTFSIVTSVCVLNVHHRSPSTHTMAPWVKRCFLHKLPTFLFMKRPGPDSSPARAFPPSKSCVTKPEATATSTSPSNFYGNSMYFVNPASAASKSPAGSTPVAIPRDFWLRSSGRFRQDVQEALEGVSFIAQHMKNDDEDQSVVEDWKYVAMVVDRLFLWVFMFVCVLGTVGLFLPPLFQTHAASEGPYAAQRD
Sequence of Neuronal acetylcholine receptor; alpha3/beta4 (P32297 whole entry): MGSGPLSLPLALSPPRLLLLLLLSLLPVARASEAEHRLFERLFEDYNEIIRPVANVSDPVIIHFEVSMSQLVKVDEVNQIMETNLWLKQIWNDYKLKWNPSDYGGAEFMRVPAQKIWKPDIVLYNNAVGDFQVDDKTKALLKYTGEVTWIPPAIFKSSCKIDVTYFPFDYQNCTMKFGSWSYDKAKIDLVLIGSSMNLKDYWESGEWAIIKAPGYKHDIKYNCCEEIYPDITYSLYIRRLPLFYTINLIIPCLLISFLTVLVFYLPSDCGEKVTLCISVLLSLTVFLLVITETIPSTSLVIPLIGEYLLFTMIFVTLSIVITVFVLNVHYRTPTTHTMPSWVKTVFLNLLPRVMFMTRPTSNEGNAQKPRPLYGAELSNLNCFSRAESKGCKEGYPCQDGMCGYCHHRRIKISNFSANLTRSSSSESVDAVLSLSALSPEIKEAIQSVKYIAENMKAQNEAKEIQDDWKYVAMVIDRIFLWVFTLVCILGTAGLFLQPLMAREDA

In general, IC50 refers to the midpoint of a concentration-inhibition curve. The EC50 is the concentration needed to bring the measured effect to its halfway point. A word on the Emax: it is the maximal effect, on the per cent scale that the assay sets. What is called fraction unbound is free concentration divided by total concentration. One may read the logP as the decadic logarithm of the partition coefficient of the neutral form, usually between octanol and water. A higher logP goes with a more lipophilic compound. By inhibition is commonly meant the share of the control response that was lost under treatment. Low values mean a weak effect, high ones a strong effect. Regarding `CN1C(=O)[C@@H](CN2CCCCC2)C[C@H]1C#Cc1ccccc1` (relative stereo), the IC50 was 7.94 µM in series [1]; 1.26 µM in series [4]; 251 µM in series [8]; 12.6 µM in series [13]; 6.85 µM in series [19]. Further, the Ratio in series [2] was found to be 820; in series [9] it was 126; in series [17], 26400; in series [20], 1300. Further, the EC50 in series [3] is 0.01 µM. In [3], the Emax came to 104%. Further, in series [5], the hepatic extraction ratio came out at 0.9. Further, the Cp in series [6] is given as 4 pmol/g; in series [7], 18 pmol/g. In [10], the Activity entry is reported as “Non-toxic”. Besides, the free fraction (fraction unbound) in series [11] came to 0.31; in [18] it was 0.17. Besides, the Drug uptake in [12] is recorded as 239 pmol/g; in [15] it was 64 pmol/g. This molecule also registered a logP in [14] of 3.7. In [16], this molecule gave an inhibition of 33%.
In the case of `C[C@H](OC(=O)N[C@@H]1CN2CCC1CC2)c1ccccc1F`, the IC50 is 25.1 µM in [1]; 20 µM in [4]; 20 µM in [8]; more than 10 µM in [21]; 126 µM in series [13]; more than 10 µM in [22]. Also, the IC50 in [23], in series [24] and in series [25] was more than 10 µM in each case. For the same molecule, the Ratio was found to be 251 in series [2], 200 in [9], 200 in series [17] and 1260 in [20].
